Test results published in ChEMBL document CHEMBL1154756, “Synthesis of new chalcone derivatives containing acridinyl moiety with potential antimalarial activity” (Eur J Med Chem, 2010).
The source made the active and inactive calls. The calls are words filed in the database; no cut-off is given here.

Tests used:
[1] = tested on: Plasmodium falciparum; assay: Antimalarial activity against chloroquine-sensitive Plasmodium falciparum NF54 assessed as inhibition of schizont maturation at 10 ug/ml after 36-40 hrs relative to control; format: functional; parameters: scale not given: the % may be the effect or the level left
Outline: (§1)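 NF-54 cultures were kept in RPMI 1640 with 25 mM HEPES, 1% bicarbonate and 0.5% ALBUMAX-II. Wells held 3% haematocrit in medium with 10% FBS, and compound was added from a 5 mg/mL DMSO stock diluted in medium. Duplicates were incubated at 37 °C in CO2 for 36–40 h. Rings, trophozoites and schizonts were counted per 100 parasites on Giemsa smears, giving % maturation inhibition versus untreated control.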

[2] = tested on: Plasmodium falciparum; assay: Antimalarial activity against chloroquine-sensitive Plasmodium falciparum NF54 assessed as inhibition of schizont maturation at 2 ug/ml after 36-40 hrs relative to control; format: functional; parameters: scale not given: the % may be the effect or the level left; outline: as §1
[3] = tested on: Plasmodium falciparum; assay: Antimalarial activity against chloroquine-sensitive Plasmodium falciparum NF54 assessed as inhibition of schizont maturation at 100 ug/ml after 36-40 hrs relative to control; format: functional; parameters: scale not given: the % may be the effect or the level left; outline: as §1
[4] = tested on: Plasmodium falciparum; assay: Antimalarial activity against chloroquine-sensitive Plasmodium falciparum NF54 assessed as inhibition of schizont maturation at 50 ug/ml after 36-40 hrs relative to control; format: functional; parameters: scale not given: the % may be the effect or the level left; outline: as §1
[5] = tested on: Plasmodium falciparum; assay: Antimalarial activity against chloroquine-sensitive Plasmodium falciparum NF54 assessed as inhibition of schizont maturation at 0.25 ug/ml after 36-40 hrs relative to control; format: functional; parameters: scale not given: the % may be the effect or the level left
[6] = tested on: Plasmodium falciparum; assay: Antimalarial activity against chloroquine-sensitive Plasmodium falciparum NF54 assessed as inhibition of schizont maturation at 0.50 ug/ml after 36-40 hrs relative to control; format: functional; parameters: scale not given: the % may be the effect or the level left
[7] = tested on: Plasmodium falciparum; assay: Antimalarial activity against chloroquine-sensitive Plasmodium falciparum NF54 assessed as inhibition of schizont maturation at 0.0625 ug/ml after 36-40 hrs relative to control; format: functional; parameters: scale not given: the % may be the effect or the level left
[8] = tested on: Plasmodium falciparum; assay: Antimalarial activity against chloroquine-sensitive Plasmodium falciparum NF54 assessed as inhibition of schizont maturation at 0.125 ug/ml after 36-40 hrs relative to control; format: functional; parameters: scale not given: the % may be the effect or the level left
[9] = tested on: Plasmodium falciparum; assay: Antimalarial activity against chloroquine-sensitive Plasmodium falciparum NF54 assessed as inhibition of schizont maturation at 0.4 ug/ml after 36-40 hrs relative to control; format: functional; parameters: scale not given: the % may be the effect or the level left; outline: as §1
[10] = tested on: Plasmodium falciparum; assay: Antimalarial activity against chloroquine-sensitive Plasmodium falciparum NF54 assessed as inhibition of schizont maturation at 0.08 ug/ml after 36-40 hrs relative to control; format: functional; parameters: scale not given: the % may be the effect or the level left; outline: as §1
[11] = tested on: Plasmodium yoelii; assay: Antimalarial activity against chloroquine-resistant Plasmodium yoelii N67 infected in Swiss mice (Mus musculus) assessed as suppression of parasitaemia at 50 mg/kg, intraperitoneal once daily for 4 consecutive days measured after 4 days; format: functional
[12] = tested on: Plasmodium yoelii; assay: Antimalarial activity against chloroquine-resistant Plasmodium yoelii N67 infected in Swiss mice (Mus musculus) assessed as mean survival time at 50 mg/kg, intraperitoneal once daily for 4 consecutive days; format: functional
[13] = tested on: Plasmodium yoelii; assay: Antimalarial activity against chloroquine-resistant Plasmodium yoelii N67 infected in Swiss mice (Mus musculus) assessed as suppression of parasitaemia at 50 mg/kg, intraperitoneal once daily for 4 consecutive days measured after 6 days; format: functional, organism-based; parameters: dose 50 mg/kg
[14] = tested on: Plasmodium falciparum; assay: Antimalarial activity against chloroquine-resistant Plasmodium falciparum W2; format: functional, organism-based
[15] = tested on: Plasmodium falciparum; assay: Antimalarial activity against chloroquine-sensitive Plasmodium falciparum NF54 assessed as inhibition of schizont maturation; format: functional; parameters: scale not given: the % may be the effect or the level left
Outline: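 P. falciparum NF-54 was grown in RPMI 1640 with 25 mM HEPES, 1% sodium bicarbonate and 0.5% ALBUMAX-II. The assay used 3% haematocrit in medium with 10% FBS, with a DMSO stock (5 mg/mL) diluted in medium to five-fold dilutions. Duplicate wells were incubated at 37 °C in CO2 for 36–40 h, then Giemsa smears were read. MIC was the concentration fully blocking maturation to schizonts.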

## O=C(/C=C/c1ccc(Cl)cc1)c1cccc(Nc2c3ccccc3nc3ccccc23)c1
[1]
  Activity: 100%
[2]
  Activity: 0%
[3]
  Activity: 100%
[4]
  Activity: 100%

## CCN(CC)CCCC(C)Nc1ccnc2cc(Cl)ccc12 (stereo not given) [CHLOROQUINE]
[5]
  Activity: 100%
[6]
  Activity: 100%
[7]
  Activity: 74.3%
[8]
  Activity: 97.1%

## COc1ccc(/C=C/C(=O)c2ccc(Nc3c4ccccc4nc4ccccc34)cc2)cc1
[9]
  Activity: 71.4%
[1]
  Activity: 100%
[2]
  Activity: 85.7%
[10]
  Activity: 14.3%
[11]
  Activity: inactive
[3]
  Activity: 100%
[12]
  Survival: 10.67 days
[13]
  Activity: inactive
[4]
  Activity: 100%

## COc1cc(/C=C/C(=O)c2ccc(Nc3c4ccccc4nc4ccccc34)cc2)cc(OC)c1OC
[9]
  Activity: 5.7%
[1]
  Activity: 100%
[2]
  Activity: 57.1%
[3]
  Activity: 100%
[4]
  Activity: 100%

## CC(C)=CCc1cc(/C=C/C(=O)c2ccc(O)cc2O)ccc1O [LICOAGROCHALCONE A]
[14]
  IC50: 10.3 µM

## O=C(/C=C/C=C/c1ccccc1)c1ccc(Nc2c3ccccc3nc3ccccc23)cc1
[9]
  Activity: 0%
[1]
  Activity: 100%
[2]
  Activity: 64.3%
[3]
  Activity: 100%
[4]
  Activity: 100%

## COc1ccc(/C=C/C(=O)c2cccc(Nc3c4ccccc4nc4ccccc34)c2)cc1
[9]
  Activity: 7.1%
[1]
  Activity: 100%
[2]
  Activity: 71.4%
[11]
  Activity: 6.22%
[3]
  Activity: 100%
[12]
  Survival: 15.2 days
[13]
  Activity: inactive
[4]
  Activity: 100%

## O=C(/C=C/c1ccccc1)c1ccc(Nc2c3ccccc3nc3ccccc23)cc1
[1]
  Activity: 100%
[2]
  Activity: 42.8%
[3]
  Activity: 100%
[4]
  Activity: 100%

## Cc1ccc(/C=C/C(=O)c2ccc(Nc3c4ccccc4nc4ccccc34)cc2)cc1
[1]
  Activity: 100%
[2]
  Activity: 42.8%
[3]
  Activity: 100%
[4]
  Activity: 100%

## O=C(/C=C/c1cccc([N+](=O)[O-])c1)c1ccc(Nc2c3ccccc3nc3ccccc23)cc1
[1]
  Activity: 100%
[2]
  Activity: 0%
[3]
  Activity: 100%
[4]
  Activity: 100%

## Cc1cccc(/C=C/C(=O)c2ccc(Nc3c4ccccc4nc4ccccc34)cc2)c1
[1]
  Activity: 100%
[2]
  Activity: 0%
[3]
  Activity: 100%
[4]
  Activity: 100%

## COc1cc(/C=C/C(=O)c2ccc(O)c(CC=C(C)C)c2O)ccc1O [CROTAORIXIN]
[15]
  Activity: 100%

## O=C(/C=C/c1ccc(Cl)cc1)c1ccc(Nc2c3ccccc3nc3ccccc23)cc1
[1]
  Activity: 100%
[2]
  Activity: 0%
[3]
  Activity: 100%
[4]
  Activity: 100%

## O=C(/C=C/c1ccccc1)c1cccc(Nc2c3ccccc3nc3ccccc23)c1
[9]
  Activity: 4.3%
[1]
  Activity: 100%
[2]
  Activity: 97.1%
[11]
  Activity: inactive
[3]
  Activity: 100%
[12]
  Survival: 15.5 days
[13]
  Activity: inactive
[4]
  Activity: 100%
